Laboratory results published in ChEMBL document CHEMBL1153485, “Synthesis and biological evaluation of novel 1-(4-methoxyphenethyl)-1H-benzimidazole-5-carboxylic acid derivatives and their precursors as antileukemic agents” (Bioorg Med Chem Lett, 2009).
Activity calls are given as the source filed them. No cut-off for these calls is given here.

Legend:
Format in all cases: functional, cell-based
K562 [1] = assay: Cytotoxicity against human K562 cells
How it was run: (§1)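 K562 and CEM cells; IC50 values calculated from both trypan blue counting and MTT assays.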

CCRF-CEM [2] = assay: Cytotoxicity against human CEM cells; how it was run: as §1
K562 [3] = assay: Cytotoxicity against human K562 cells at 100 uM within 48 hrs by trypan blue exclusion assay
How it was run: (§2)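 Leukemic cells treated with derivatives dissolved in DMSO at […]; DMSO-only cells at the amount used for the top concentration served as vehicle control. Viable cells counted by trypan blue at 24 h intervals until stationary phase.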

CCRF-CEM [4] = assay: Cytotoxicity against human CEM cells at 100 uM within 48 hrs by trypan blue exclusion assay; how it was run: as §2
K562 [5] = assay: Cytotoxicity against human K562 cells at 250 uM within 48 hrs by trypan blue exclusion assay; how it was run: as §2
CCRF-CEM [6] = assay: Cytotoxicity against human CEM cells at 250 uM within 48 hrs by trypan blue exclusion assay; how it was run: as §2
K562 [7] = assay: Induction of apoptosis in human K562 cells assessed as DNA strand breakage at 100 uM after 72 hrs using ethidium bromide staining by agarose gel electrophoresis
K562 [8] = assay: Induction of cell cycle arrest at M phase in human K562 cells assessed as reduction in phosphorylated histone H3 level at 5 uM after 24 hrs by Western blot analysis
K562 [9] = assay: Induction of cell cycle arrest at M phase in human K562 cells assessed as reduction in phosphorylated histone H3 level at 10 uM after 24 hrs by Western blot analysis
K562 [10] = assay: Induction of cell cycle arrest in human K562 cells assessed as reduction in PCNA level at 5 to 10 uM after 24 hrs by Western blot analysis
K562 [11] = assay: Induction of cell cycle arrest at G2/M phase in human K562 cells assessed as down-regulation of cyclin B1 at 5 to 10 uM after 24 hrs by Western blot analysis
K562 [12] = assay: Induction of cell cycle arrest at S phase in human K562 cells assessed as down-regulation of CDK2 at 10 uM after 24 hrs by Western blot analysis
K562 [13] = assay: Induction of p21 activation in human K562 cells at 5 to 10 uM after 24 hrs by Western blot analysis
K562 [14] = assay: Induction of apoptosis in human K562 cells assessed as DNA strand breakage at 10 uM after 72 hrs using ethidium bromide staining by agarose gel electrophoresis
K562 [15] = assay: Induction of apoptosis in human K562 cells assessed as upregulation of BAD protein at 30 uM by SDS-PAGE; settings: TDE = time-dependent effect
How it was run: (§3)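 K562 cells treated with […] compound for 12 and 24 h; DMSO-treated cells grown 24 h as vehicle control. Lysates separated by SDS-PAGE, transferred to PVDF, probed with specific primary and secondary antibodies for BAD, BCL2 and PARP.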

K562 [16] = assay: Induction of apoptosis in human K562 cells assessed as down-regulation of BCL2 protein at 30 uM after 12 hrs by SDS-PAGE; how it was run: as §3
K562 [17] = assay: Induction of apoptosis in human K562 cells assessed as PARP cleavage at 30 uM after 12 hrs by SDS-PAGE; how it was run: as §3
K562 [18] = assay: Cell cycle arrest in human K562 cells assessed as accumulation at S phase at 1 to 10 uM after 8 to 48 hrs by FACS analysis
How it was run: (§4)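 K562 cells treated with […] compound, analysed by FACS for cell cycle distribution; DMSO-treated cells as vehicle control.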

K562 [19] = assay: Cell cycle arrest in human K562 cells assessed as accumulation at G2/M phase at 1 to 10 uM after 8 to 48 hrs by FACS analysis; how it was run: as §4

Structure (SMILES) | IC50 (K562 [1]) [µM] | IC50 (CCRF-CEM [2]) [µM] | Activity (K562 [3]) | Activity (CCRF-CEM [4]) | Activity (K562 [5]) | Activity (CCRF-CEM [6]) | also measured
COC(=O)c1ccc2c(c1)nc(-c1ccc(N)cc1)n2CCc1ccc(OC)cc1 | 180 | 175 | – | – | – | – | –
COC(=O)c1ccc2c(c1)nc(-c1c(F)cccc1F)n2CCc1ccc(OC)cc1 | 84 | 85 | Active | Active | Active | Active | –
COC(=O)c1ccc2c(c1)nc(-c1cccc(Br)c1)n2CCc1ccc(OC)cc1 | > 250 | > 250 | – | – | – | – | –
COC(=O)c1ccc2c(c1)nc(-c1ccccc1)n2CCc1ccc(OC)cc1 | 64 | 65 | Active | Active | Active | Active | –
COC(=O)c1ccc2c(c1)nc(-c1ccc([N+](=O)[O-])cc1)n2CCc1ccc(OC)cc1 | 120 | 122 | – | – | – | – | –
COc1ccc(CCn2c(-c3cccc(Br)c3)nc3cc(C(=O)O)ccc32)cc1 | 124 | 120 | Active | Active | Active | Active | –
COC(=O)c1ccc2c(c1)nc(-c1ccc(Cl)cc1Cl)n2CCc1ccc(OC)cc1 | > 250 | > 250 | – | – | – | – | –
COC(=O)c1ccc2c(c1)nc(-c1ccc(C(C)(C)C)cc1)n2CCc1ccc(OC)cc1 | 70 | 68 | Active | Active | Active | Active | –
COc1ccc(CCn2c(-c3ccc(C(C)(C)C)cc3)nc3cc(C(=O)O)ccc32)cc1 | 40 | 42 | – | – | – | – | Activity (K562 [7]): Active
COc1ccc(CCn2c(-c3cccc(OC)c3)nc3cc(C(=O)O)ccc32)cc1 | 200 | 195 | – | – | – | – | –
COC(=O)c1ccc2c(c1)nc(-c1ccccc1F)n2CCc1ccc(OC)cc1 | 56 | 55 | Active | Active | Active | Active | Activity (K562 [7]): Active
COc1ccc(CCn2c(-c3ccc(F)c(N)c3)nc3cc(C(=O)O)ccc32)cc1 | 180 | 182 | – | – | – | – | –
COc1ccc(CCn2c(-c3ccc(F)c([N+](=O)[O-])c3)nc3cc(C(=O)O)ccc32)cc1 | 135 | 132 | – | – | – | – | –
COc1ccc(CCn2c(-c3ccc([N+](=O)[O-])cc3)nc3cc(C(=O)O)ccc32)cc1 | 250 | 245 | – | – | – | – | –
COC(=O)c1ccc2c(c1)nc(-c1ccc(F)c([N+](=O)[O-])c1)n2CCc1ccc(OC)cc1 | 3 | 4 | Active | Active | Active | Active | Activity (K562 [8]): Active; Activity (K562 [9]): Active; Activity (K562 [10]): Active; Activity (K562 [11]): Active; Activity (K562 [12]): Active; Activity (K562 [13]): Active; Activity (K562 [14]): Active; Activity (K562 [15]): tde; Activity (K562 [16]): Active; Activity (K562 [17]): Active; Activity (K562 [18]): Active; Activity (K562 [19]): Active
COc1ccc(CCn2c(-c3ccccc3)nc3cc(C(=O)O)ccc32)cc1 | > 250 | > 250 | – | – | – | – | –
COC(=O)c1ccc2c(c1)nc(-c1cccc(OC)c1)n2CCc1ccc(OC)cc1 | 136 | 138 | Active | Active | Active | Active | –
COc1ccc(CCn2c(-c3c(F)cccc3F)nc3cc(C(=O)O)ccc32)cc1 | 80 | 85 | – | – | – | – | –
COc1ccc(CCn2c(-c3ccc(N)cc3)nc3cc(C(=O)O)ccc32)cc1 | > 250 | > 250 | – | – | – | – | –
COc1ccc(CCn2c(-c3ccc(Cl)cc3Cl)nc3cc(C(=O)O)ccc32)cc1 | 110 | 102 | Active | Active | Active | Active | –
COC(=O)c1ccc2c(c1)nc(-c1ccc(F)c(N)c1)n2CCc1ccc(OC)cc1 | 78 | 75 | – | – | – | – | –
COc1ccc(CCn2c(-c3ccccc3F)nc3cc(C(=O)O)ccc32)cc1 | 240 | 244 | – | – | – | – | –
